Measured values taken from ChEMBL document CHEMBL1153852, “Steroidal lactones as inhibitors of 17beta-hydroxysteroid dehydrogenase type 5: chemical synthesis, enzyme inhibitory activity, and assessment of estrogenic and androgenic activities” (Eur J Med Chem, 2009).
Active and inactive are the calls of the source. The calls are words filed in the database; no cut-off is given here.

Experiments:
[1] = target: T1, Aldo-keto reductase family 1 member C3 (Homo sapiens) (UniProt P42330); experiment: Inhibition of human 17beta-HSD5 expressed in HEK293 cells assessed as enzyme-mediated transformation of [14C]-4-androstene-3,17-dione in to [14C]-testosterone at 3 uM after 18 hrs; assay type: cell-based
T1 sequence (whole entry): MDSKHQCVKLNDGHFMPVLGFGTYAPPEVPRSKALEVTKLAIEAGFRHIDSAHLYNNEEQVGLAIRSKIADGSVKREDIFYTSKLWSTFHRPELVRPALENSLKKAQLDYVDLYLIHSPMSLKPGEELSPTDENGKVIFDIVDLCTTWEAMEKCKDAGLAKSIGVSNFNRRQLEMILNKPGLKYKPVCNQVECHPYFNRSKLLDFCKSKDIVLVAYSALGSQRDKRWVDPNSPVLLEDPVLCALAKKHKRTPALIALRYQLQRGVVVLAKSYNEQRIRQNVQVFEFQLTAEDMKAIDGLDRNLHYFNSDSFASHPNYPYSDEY
Method in brief: (§1)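 Intact HEK-293 cells stably over-expressing human 17β-HSD5, in freshly changed culture medium. [14C]-4-androstene-3,17-dione is added at 100 nM with inhibitor from an ethanolic solution; controls get ethanol only. After 18 h the conversion to [14C]-T is measured.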

ZR-75-1 [2] = experiment: Antiestrogenic activity in human ZR-75-1 cells expressing estrogen receptor assessed as inhibition of estrogen-induced cell proliferation at 1 uM after 9 days relative to estrogen; assay type: functional, cell-based
Method in brief: (§2)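 ZR-75-1 cells are resuspended in phenol red-free RPMI 1640 with 5% dextran-charcoal-treated FBS and seeded at 10,000 cells/well. After 3 days of adhesion, lactones from ethanol stocks are added alone or with E2 (0.1 nM). Cells grow 9 days at 37 °C in 5% CO2, with medium changed every 2–3 days. DNA is measured by DABA fluorescence; E2-induced growth is set to 100%.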

[3] = target: T1, Aldo-keto reductase family 1 member C3 (Homo sapiens); experiment: Inhibition of human 17beta-HSD5 expressed in HEK293 cells assessed as enzyme-mediated transformation of [14C]-4-androstene-3,17-dione in to [14C]-testosterone at 0.3 uM after 18 hrs; assay type: cell-based; method in brief: as §1
ZR-75-1 [4] = experiment: Estrogenic activity in human ZR-75-1 cells expressing estrogen receptor assessed as estrogen-induced cell proliferation at 1 uM after 9 days relative to estrogen; assay type: functional; method in brief: as §2
[5] = target: T2, Estrogen receptor (Rattus norvegicus) (UniProt P06211); experiment: Binding affinity to rat uterus estrogen receptor at 0.1 uM
T2 sequence (whole entry): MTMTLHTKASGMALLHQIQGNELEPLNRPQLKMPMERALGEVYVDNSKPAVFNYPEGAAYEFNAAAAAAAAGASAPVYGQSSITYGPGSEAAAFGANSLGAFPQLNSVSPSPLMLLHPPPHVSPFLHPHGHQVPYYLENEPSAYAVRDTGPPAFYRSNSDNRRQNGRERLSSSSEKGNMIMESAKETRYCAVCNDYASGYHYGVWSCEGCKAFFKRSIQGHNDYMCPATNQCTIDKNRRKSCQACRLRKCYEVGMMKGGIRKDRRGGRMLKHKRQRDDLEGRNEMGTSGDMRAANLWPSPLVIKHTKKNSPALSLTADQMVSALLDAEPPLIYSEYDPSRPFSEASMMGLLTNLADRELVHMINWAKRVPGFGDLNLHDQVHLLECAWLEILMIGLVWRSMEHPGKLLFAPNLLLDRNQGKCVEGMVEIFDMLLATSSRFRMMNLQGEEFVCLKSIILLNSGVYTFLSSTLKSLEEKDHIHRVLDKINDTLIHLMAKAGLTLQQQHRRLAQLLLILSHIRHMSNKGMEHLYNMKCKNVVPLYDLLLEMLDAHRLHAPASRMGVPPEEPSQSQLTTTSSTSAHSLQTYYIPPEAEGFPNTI

Mus musculus [6] = species: Mus musculus; experiment: Androgenic activity in mouse SC115 cells expressing androgen receptor assessed as DHT-induced cell proliferation at 1 uM after 10 days relative to DHT; assay type: functional, cell-based
Method in brief: (§3)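 SC115 Shionogi clone selected for DHT sensitivity, in MEM with 2% dextran-charcoal-treated FCS, seeded at 20,000 cells/well. After 24 h the medium is renewed and lactones added at 0.1 and 1, without DHT. Final ethanol is 0.01%. Cells are grown 10 days at 37 °C in 5% CO2, with medium changed every 3–4 days. DNA is measured by DABA fluorescence; DHT-stimulated growth is set to 100%.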

Mus musculus [7] = species: Mus musculus; experiment: Androgenic activity in mouse SC115 cells expressing androgen receptor assessed as DHT-induced cell proliferation at 0.1 uM after 10 days relative to DHT; assay type: functional, cell-based; method in brief: as §3
[8] = target: T3, Aldo-keto reductase family 1 member C3 (Homo sapiens, UniProt P42330); experiment: Inhibition of human 17beta-HSD5 expressed in HEK293 cells assessed as enzyme-mediated transformation of [14C]-4-androstene-3,17-dione in to [14C]-testosterone after 18 hrs; assay type: cell-based
T3 sequence (P42330 whole entry): T1 sequence (whole entry)
Method in brief: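 Intact HEK-293 cells stably over-expressing human 17β-HSD5, in fresh culture medium. [14C]-4-androstene-3,17-dione 0.1 μM with inhibitor added in ethanol (ethanol alone as control), 18 h.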

ZR-75-1 [9] = experiment: Antiestrogenic activity in human ZR-75-1 cells expressing estrogen receptor assessed as inhibition of estrogen-induced cell proliferation at 0.03 uM after 9 days relative to estrogen; assay type: functional, cell-based; method in brief: as §2
[10] = target: T4, 17-beta-hydroxysteroid dehydrogenase type 1 (Homo sapiens) (UniProt P14061); experiment: Inhibition of human 17beta-HSD1 expressed in HEK293 cells assessed as enzyme-mediated transformation of [14C]-E1 in to [14C]-E2 at 1 uM; assay type: cell-based
T4 sequence (whole entry): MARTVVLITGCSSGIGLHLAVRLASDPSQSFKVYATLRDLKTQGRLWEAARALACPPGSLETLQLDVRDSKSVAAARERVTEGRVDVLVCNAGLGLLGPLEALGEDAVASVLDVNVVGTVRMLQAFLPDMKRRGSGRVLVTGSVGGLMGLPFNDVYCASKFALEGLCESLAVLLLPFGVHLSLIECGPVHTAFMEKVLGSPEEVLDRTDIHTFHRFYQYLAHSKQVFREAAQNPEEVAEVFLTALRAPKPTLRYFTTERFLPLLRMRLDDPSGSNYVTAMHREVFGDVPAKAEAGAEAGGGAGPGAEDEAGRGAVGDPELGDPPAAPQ

[11] = target: T2, Estrogen receptor (Rattus norvegicus); experiment: Binding affinity to rat uterus estrogen receptor at 1 uM

Structure (SMILES)	inhibition [1] [%]	Activity (ZR-75-1 [2])	inhibition [3] [%]	Activity (ZR-75-1 [4]) [%]	Activity [5] [%]	Activity (Mus musculus [6])	Activity (Mus musculus [7])	IC50 [8] [nM]	Activity (ZR-75-1 [9])	inhibition [10] [%]	Activity [11] [%]
CC1(C)CC[C@@]2(CC[C@H]3[C@@H]4CCc5cc(O)ccc5[C@H]4CC[C@@]32C)OC1=O	94	Active	86	30	10	inactive	inactive	28	inactive		
CC1(C)CC[C@@]2(CC[C@H]3[C@@H]4CCc5ccccc5[C@H]4CC[C@@]32C)OC1=O	95	inactive	94	50		inactive	inactive	2.9	inactive	50	0
